Published values from different studies.
Each line is one published result; the experiments were not run side by side.
Effect on: cell growth or viability

SMILES | cell line | method | concentration | time | measurement | value
COc1cccc2c1C(=O)c1c(O)c3c(c(O)c1C2=O)C[C@@](O)(C(=O)CO)C[C@@H]3O[C@H]1C[C@H](N)[C@H](O)[C@H](C)O1 | MX1 | – | – | 96 h | IC50 | 22.5 nM
Cc1nc(Nc2ncc(C(=O)Nc3c(C)cccc3Cl)s2)cc(N2CC[C@H](O)C2)n1 | RS4-11 | ATP luminescence | 10 µM | 72 h | inhibition | 46%
CO[C@H]1[C@H](O[C@H]([C@H]2O[C@@H](n3ccc(=O)[nH]c3=O)[C@H](O)[C@@H]2O)[C@H](NCCCNC(=O)[C@@H](NC(=O)[C@@H](NC(=O)N[C@H](C(=O)O)C(C)C)[C@@H]2CCN=C(N)N2)[C@@H](O)C(C)C)C(=O)O)O[C@H](CN)[C@H]1O | MDA-MB-453 | WST-1 | – | – | IC50 | > 35000 nM
CCCCCCCCCCCCCCCCCCOc1cccc(CC(=O)OCC[N+](CC)(CC)CC)c1 | NCI-H460 | SRB | 10 µM | – | inhibition | 33%
COc1cc([C@@H]2c3cc4c(cc3[C@@H](O[C@@H]3O[C@@H]5CO[C@@H](C)O[C@H]5[C@H](O)[C@H]3O)[C@H]3COC(=O)[C@H]23)OCO4)cc(OC)c1O | SNU-638 | SRB | – | 72 h | IC50 | 590 nM
CO[C@H]1[C@H](O[C@H]([C@H]2O[C@@H](n3ccc(=O)[nH]c3=O)[C@H](O)[C@@H]2O)[C@H](NCCCNC(=O)[C@@H](NC(=O)[C@@H](NC(=O)N[C@H](C(=O)O)C(C)C)[C@@H]2CCN=C(N)N2)[C@@H](OC(=O)CCCCCCCCCCCCN(O)C(=N)N)C(C)C)C(=O)O)O[C@H](CN)[C@H]1O | MDA-MB-453 | WST-1 | – | – | IC50 | 880 nM
Cc1sc2c(c1C)C(c1ccc(Cl)cc1)=N[C@@H](CC(=O)NCCCCNC(=O)COc1cccc3c1C(=O)N(C1CCC(=O)NC1=O)C3=O)c1nnc(C)n1-2 (stereo partly shown) | MDA-MB-453 | CCK-8 | – | 72 h | IC50 | 2720 nM
CN1CCC(NC2CCc3[nH]c4c(C(N)=O)ccc(-c5ccccc5Cl)c4c3C2)CC1 (stereo not shown) | MX1 | – | – | 96 h | IC50 | 19.5 nM
COC(=O)[C@H]1[C@@H](O)[C@@]2(O)c3c(OC)cc(O[C@@H]4O[C@@H]([C@H](O)CO)CO[C@H]4OC)cc3O[C@@]2(c2ccc(OC)cc2)[C@@H]1c1ccccc1 | HK-1 | MTS | – | 72 h | IC50 | 5 nM
N/C(=N\O)c1ccc(-c2cc(CNc3cccc4cccnc34)on2)cc1 | NCI-H460 | MTS | – | 72 h | IC50 | 95100 nM
Cc1cnc(CNC(=O)c2c(=O)c3ccc(N4CCCN(C)CC4)nc3n3c2sc2ccccc23)cn1 | HK-1 | MTS | – | 72 h | IC50 | 1000 nM
C[C@H](Nc1ccc2c(c1)OCCn1cc(N3C(=O)OC[C@H]3C(F)F)nc1-2)C(N)=O | MDA-MB-453 | ATP luminescence | – | 5 days | EC50 | 45.7 nM
Nc1ccn([C@@H]2O[C@H](CO)[C@@H](O)C2(F)F)c(=O)n1 | HCCC9810 | CCK-8 | – | – | IC50 | 2030 nM
